Measurements reported in ChEMBL document CHEMBL1949535, “Synthesis and preliminary antibacterial evaluation of Linezolid-like 1,2,4-oxadiazole derivatives” (2012).
≈ marks a conversion by molar mass, not a printed value.

Assays:
Type in all cases: functional
Staphylococcus aureus [1] = assay: Antibacterial activity against methicillin-sensitive Staphylococcus aureus ATCC 25923 after 16 to 20 hrs by microbroth dilution method
Outline: (§1)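 CLSI broth microdilution in Mueller-Hinton broth. Compounds were dissolved in 100% DMSO and serially two-fold diluted to cover 0.12 to >256 mg/L. An equal volume of inoculum at 1 × 10⁶ CFU/mL was added, then plates were incubated at 35 °C for 16–20 h. MIC was the lowest concentration with no visible growth. DMSO and uninoculated-medium controls were run in parallel.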

Serratia marcescens = assay: Antibacterial activity against Serratia marcescens Mel 522 after 16 to 20 hrs by microbroth dilution method; outline: as §1
Streptococcus pyogenes [2] = assay: Antibacterial activity against erythromycin-sensitive Streptococcus pyogenes 3 after 16 to 20 hrs by microbroth dilution method; outline: as §1
Streptococcus pyogenes [3] = assay: Antibacterial activity against erythromycin-resistant Streptococcus pyogenes 47 after 16 to 20 hrs by microbroth dilution method
Outline: (§2)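 CLSI broth microdilution in Mueller-Hinton broth. Compound stocks in 100% DMSO, serially diluted two-fold to 0.12->256 mg/L. An equal volume of inoculum at 1 x 10⁶ CFU/mL was added to each well. Plates were incubated 16-20 h at 35 °C. MIC (mg/L) was taken as the lowest concentration with no visible growth. DMSO and uninoculated-medium controls were run in parallel.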

Streptococcus pyogenes [4] = assay: Antibacterial activity against Streptococcus pyogenes ATCC 19615 after 16 to 20 hrs by microbroth dilution method; outline: as §2
Streptococcus pyogenes [5] = assay: Antibacterial activity against erythromycin-resistant Streptococcus pyogenes 6 after 16 to 20 hrs by microbroth dilution method; outline: as §2
Streptococcus pyogenes [6] = assay: Antibacterial activity against erythromycin-sensitive Streptococcus pyogenes 9 after 16 to 20 hrs by microbroth dilution method; outline: as §1
Escherichia coli [7] = assay: Antibacterial activity against Escherichia coli ATCC 25922 after 16 to 20 hrs by microbroth dilution method; outline: as §1
Streptococcus pyogenes [8] = assay: Antibacterial activity against erythromycin-resistant Streptococcus pyogenes 24 after 16 to 20 hrs by microbroth dilution method; outline: as §2
Streptococcus pyogenes [9] = assay: Antibacterial activity against erythromycin-sensitive Streptococcus pyogenes 12 after 16 to 20 hrs by microbroth dilution method; outline: as §1
Escherichia coli [10] = assay: Antibacterial activity against Escherichia coli 3350 after 16 to 20 hrs by microbroth dilution method; outline: as §1
Staphylococcus aureus [11] = assay: Antibacterial activity against methicillin-resistant Staphylococcus aureus C530 after 16 to 20 hrs by microbroth dilution method; outline: as §2
Staphylococcus aureus [12] = assay: Antibacterial activity against Staphylococcus aureus ATCC 43300 after 16 to 20 hrs by microbroth dilution method; outline: as §1
Staphylococcus aureus [13] = assay: Antibacterial activity against methicillin-sensitive Staphylococcus aureus ATCC 29213 after 16 to 20 hrs by microbroth dilution method; outline: as §1
Streptococcus pneumoniae = assay: Antibacterial activity against Streptococcus pneumoniae PEN-1 after 16 to 20 hrs by microbroth dilution method; details: PEN I; outline: as §1
Staphylococcus aureus [14] = assay: Antibacterial activity against methicillin-resistant glycopeptide-intermediate Staphylococcus aureus Mu50 after 16 to 20 hrs by microbroth dilution method; outline: as §2
Streptococcus pyogenes [15] = assay: Antibacterial activity against compound-resistant Streptococcus pyogenes 47 after 16 to 20 hrs by microbroth dilution method; outline: as §2
Streptococcus pyogenes [16] = assay: Antibacterial activity against compound-resistant Streptococcus pyogenes 24 after 16 to 20 hrs by microbroth dilution method; outline: as §2

SMILES	MIC (Staphylococcus aureus [1])	MIC (Serratia marcescens)	MIC (Streptococcus pyogenes [2])	MIC (Streptococcus pyogenes [3])	MIC (Streptococcus pyogenes [4])	MIC (Streptococcus pyogenes [5])	MIC (Streptococcus pyogenes [6])	MIC (Escherichia coli [7])	MIC (Streptococcus pyogenes [8])	MIC (Streptococcus pyogenes [9])	MIC (Escherichia coli [10])	MIC (Staphylococcus aureus [11])	MIC (Staphylococcus aureus [12])	MIC (Staphylococcus aureus [13])	MIC (Streptococcus pneumoniae)	MIC (Staphylococcus aureus [14])	MIC (Streptococcus pyogenes [15])	MIC (Streptococcus pyogenes [16])
CC(=O)NC[C@H]1CN(c2ccc(N3CCOCC3)c(F)c2)C(=O)O1 [LINEZOLID]	1 mg/L (≈ 2.96 µM)	128 mg/L (≈ 379 µM)	1 mg/L (≈ 2.96 µM)	1 mg/L (≈ 2.96 µM)	1 mg/L (≈ 2.96 µM)	0.12 mg/L (≈ 0.356 µM)	1 mg/L (≈ 2.96 µM)	4 mg/L (≈ 11.9 µM)	0.12 mg/L (≈ 0.356 µM)	0.25 mg/L (≈ 0.741 µM)	> 256 mg/L							
CO/N=C(\C(=O)N[C@@H]1C(=O)N2C(C(=O)O)=C(CSc3nc(=O)c(O)nn3C)CS[C@H]12)c1csc(N)n1 [CEFTRIAXONE]	1 mg/L (≈ 1.8 µM)	< 0.12 mg/L	< 0.12 mg/L	< 0.12 mg/L	< 0.12 mg/L	< 0.12 mg/L	< 0.12 mg/L	0.12 mg/L (≈ 0.216 µM)	< 0.12 mg/L	< 0.12 mg/L	4 mg/L (≈ 7.21 µM)	> 256 mg/L	8 mg/L (≈ 14.4 µM)	4 mg/L (≈ 7.21 µM)	0.12 mg/L (≈ 0.216 µM)	4 mg/L (≈ 7.21 µM)		
NC(=O)c1noc(-c2ccc(N3CCOCC3)c(F)c2)n1	> 256 mg/L	128 mg/L (≈ 438 µM)	128 mg/L (≈ 438 µM)	> 256 mg/L	128 mg/L (≈ 438 µM)	128 mg/L (≈ 438 µM)	> 256 mg/L	128 mg/L (≈ 438 µM)	128 mg/L (≈ 438 µM)	128 mg/L (≈ 438 µM)	128 mg/L (≈ 438 µM)	> 256 mg/L	> 256 mg/L	> 256 mg/L	> 256 mg/L	> 256 mg/L		
CC(=O)NCc1noc(-c2ccc(N3CCOCC3)cc2)n1	> 256 mg/L	128 mg/L (≈ 423 µM)	128 mg/L (≈ 423 µM)	64 mg/L (≈ 212 µM)	128 mg/L (≈ 423 µM)	128 mg/L (≈ 423 µM)	128 mg/L (≈ 423 µM)	> 256 mg/L	64 mg/L (≈ 212 µM)	128 mg/L (≈ 423 µM)	128 mg/L (≈ 423 µM)	> 256 mg/L	> 256 mg/L	> 256 mg/L	128 mg/L (≈ 423 µM)	> 256 mg/L		
NC(=O)c1noc(-c2ccc(N3CCOCC3)cc2)n1	> 256 mg/L	128 mg/L (≈ 467 µM)	128 mg/L (≈ 467 µM)	> 256 mg/L	128 mg/L (≈ 467 µM)	128 mg/L (≈ 467 µM)	128 mg/L (≈ 467 µM)	> 256 mg/L	> 256 mg/L	128 mg/L (≈ 467 µM)	128 mg/L (≈ 467 µM)	> 256 mg/L	> 256 mg/L	> 256 mg/L	128 mg/L (≈ 467 µM)	> 256 mg/L		
CC[C@H]1OC(=O)[C@H](C)[C@@H](O[C@H]2C[C@@](C)(OC)[C@@H](O)[C@H](C)O2)[C@H](C)[C@@H](O[C@@H]2O[C@H](C)C[C@H](N(C)C)[C@H]2O)[C@](C)(O)C[C@@H](C)C(=O)[C@H](C)[C@@H](O)[C@]1(C)O [ERYTHROMYCIN]																	> 256 mg/L	> 256 mg/L
CC(=O)NCc1noc(-c2cc(F)c(N3CCOCC3)c(F)c2)n1	> 256 mg/L	> 256 mg/L	> 256 mg/L	128 mg/L (≈ 378 µM)	128 mg/L (≈ 378 µM)	128 mg/L (≈ 378 µM)	> 256 mg/L	128 mg/L (≈ 378 µM)	> 256 mg/L	> 256 mg/L	128 mg/L (≈ 378 µM)	> 256 mg/L	> 256 mg/L	> 256 mg/L	> 256 mg/L	> 256 mg/L		
NC(=O)c1noc(-c2c(F)c(F)c(N3CCOCC3)c(F)c2F)n1	> 256 mg/L	> 256 mg/L	> 256 mg/L	> 256 mg/L	> 256 mg/L	> 256 mg/L	> 256 mg/L	128 mg/L (≈ 370 µM)	> 256 mg/L	> 256 mg/L	> 256 mg/L	> 256 mg/L	> 256 mg/L	> 256 mg/L	> 256 mg/L	> 256 mg/L		
NC(=O)c1noc(-c2cc(F)c(N3CCOCC3)c(F)c2F)n1	> 256 mg/L	> 256 mg/L	> 256 mg/L	128 mg/L (≈ 390 µM)	128 mg/L (≈ 390 µM)	128 mg/L (≈ 390 µM)	> 256 mg/L	128 mg/L (≈ 390 µM)	> 256 mg/L	> 256 mg/L	128 mg/L (≈ 390 µM)	> 256 mg/L	> 256 mg/L	> 256 mg/L	> 256 mg/L	> 256 mg/L		
NC(=O)c1noc(-c2cc(F)c(N3CCOCC3)c(F)c2)n1	> 256 mg/L	> 256 mg/L	> 256 mg/L	128 mg/L (≈ 413 µM)	128 mg/L (≈ 413 µM)	128 mg/L (≈ 413 µM)	> 256 mg/L	128 mg/L (≈ 413 µM)	> 256 mg/L	> 256 mg/L	128 mg/L (≈ 413 µM)	> 256 mg/L	> 256 mg/L	> 256 mg/L	> 256 mg/L	> 256 mg/L		
CC(=O)NCc1noc(-c2cc(F)c(N3CCOCC3)c(F)c2F)n1	> 256 mg/L	> 256 mg/L	> 256 mg/L	128 mg/L (≈ 359 µM)	128 mg/L (≈ 359 µM)	128 mg/L (≈ 359 µM)	> 256 mg/L	128 mg/L (≈ 359 µM)	> 256 mg/L	> 256 mg/L	128 mg/L (≈ 359 µM)	> 256 mg/L	> 256 mg/L	> 256 mg/L	> 256 mg/L	> 256 mg/L		
CC(=O)NCc1noc(-c2ccc(N3CCOCC3)c(F)c2)n1	> 256 mg/L	> 256 mg/L	> 256 mg/L	> 256 mg/L	128 mg/L (≈ 400 µM)	128 mg/L (≈ 400 µM)	> 256 mg/L	128 mg/L (≈ 400 µM)	128 mg/L (≈ 400 µM)	128 mg/L (≈ 400 µM)	128 mg/L (≈ 400 µM)	> 256 mg/L	> 256 mg/L	> 256 mg/L	> 256 mg/L	> 256 mg/L		
CC(=O)NCc1noc(-c2c(F)c(F)c(N3CCOCC3)c(F)c2F)n1	> 256 mg/L	> 256 mg/L	> 256 mg/L	> 256 mg/L	> 256 mg/L	> 256 mg/L	> 256 mg/L	128 mg/L (≈ 342 µM)	> 256 mg/L	> 256 mg/L	> 256 mg/L	> 256 mg/L	> 256 mg/L	> 256 mg/L	> 256 mg/L	> 256 mg/L		
